Assay type in all cases: functional
Experiment [1] deals with Candida albicans. The experiment can be described thus: Antifungal activity against Candida albicans E81022 after 2 days by broth-microdilution method. The settings on record: E81022, 48 h. Put shortly:
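Yeast broth microdilution following CLSI M27-A3, slightly modified. Cells were subcultured in Sabouraud dextrose broth at 35 °C for 1–2 days, then inoculated at 2×10^3–2×10^4 cells/mL. Compounds in twofold DMSO dilutions gave final concentrations of 0.05–200 µg/mL; the control was 1% DMSO. Incubation was 35 °C for 2 days. MIC was the lowest concentration with a visually prominent turbidity drop relative to control.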
Background: Dilution methods test growth across graded concentrations, often in twofold steps.

For experiment [2], the system named is Candida albicans. The experiment in a line: Ratio of compound MIC to Amphotericin B MIC for Candida albicans E81022.
For a further experiment, the system named is Aspergillus fumigatus. The experiment can be described thus: Antifungal activity against Aspergillus fumigatus Tsukuba after 2 days by broth-microdilution method. Particulars: 48 h. Put shortly:
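CLSI M38-A2 broth microdilution, slightly modified. Conidia came from a one-week PDA culture at 35 °C and were stored at −80 °C. Inoculum was 2×10^3–2×10^4 conidia/mL. Compounds were serially twofold diluted from DMSO stock to final concentrations of 0.05–200 µg/mL; the control was 1% DMSO. Plates were incubated at 35 °C for 2 days. MIC was the lowest concentration giving a visually prominent turbidity decrease versus control.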

The subject of experiment [3] is Saccharomyces cerevisiae. The experiment can be described thus: Antifungal activity against Saccharomyces cerevisiae KE744 after 2 days by broth-microdilution method. The settings on record: KE744, 48 h. Put shortly: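 S. cerevisiae strain overexpressing GWT1 from the GAPDH promoter, grown in SD ura- medium at 30 °C for 1–2 days. Modified CLSI broth microdilution used 2×10^3–2×10^4 cells/mL. Final compound concentrations were 0.05–200 µg/mL from twofold DMSO dilutions, with 1% DMSO as control. Incubation was 30 °C for 2 days. MIC was the lowest concentration visibly and prominently reducing turbidity versus control.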

Experiment [4] relates to Saccharomyces cerevisiae. The experiment in a line: Antifungal activity against Saccharomyces cerevisiae KE743 […] after 2 days by broth-microdilution method. Particulars: KE743, 48 h. In outline: (§1)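 Broth microdilution (modified CLSI M27-A3) on S. cerevisiae KE743 (control) and KE744 (GWT1 overexpressed from GAPDH promoter), precultured in SD ura- at 30 °C for 1–2 days. Inoculum 2 × 10^3–2 × 10^4 cells/ml. Twofold dilutions at 0.05–200 µg/mL final, from DMSO; 1% DMSO control. Incubated 30 °C, 2 days. MIC is the lowest concentration with a prominent visual turbidity decrease; KE744/KE743 MICs compared.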

Experiment [5] relates to Saccharomyces cerevisiae. The experiment in a line: Ratio of MIC for Saccharomyces cerevisiae KE744 to Saccharomyces cerevisiae KE743 overexpressing GWT1. In outline:
as §1

Usually MIC stands for the smallest concentration in the dilution series that meets the test's criterion for growth inhibition. The low end stands for greater potency, the high end for weaker potency.

In brackets after ≈: the same amount, converted by molar mass.

As to `Nc1ncccc1C(=O)NCc1ccc(Cc2ccccc2)s1`, the values for the minimum inhibitory concentration (MIC) against Candida albicans [1] and against Aspergillus fumigatus were 0.05 µg/mL (≈ 0.155 µM) and 0.78 µg/mL (≈ 2.41 µM), respectively. In the experiment on Candida albicans [2], the Ratio turned out to be 2.
`O=C(NCc1ccc(Oc2cccc(F)c2)s1)c1ccc2ncccc2c1`: the minimal inhibitory concentration (MIC) in the experiment on Candida albicans [1] was determined as 0.1 µg/mL (≈ 0.264 µM); against Saccharomyces cerevisiae [3], 3.13 µg/mL (≈ 8.27 µM); against Saccharomyces cerevisiae [4] it was 0.025 µg/mL (≈ 0.0661 µM); in the experiment on Aspergillus fumigatus, 1.56 µg/mL (≈ 4.12 µM). The results for the Ratio in the experiment on Candida albicans [2] and in the experiment on Saccharomyces cerevisiae [5] were 2 and 128, respectively.
On to `O=C(NCc1ccc(Oc2ccccc2)s1)c1cnc2[nH]ccc2c1`, for which the MIC with Candida albicans [1] is 0.39 µg/mL (≈ 1.12 µM); against Saccharomyces cerevisiae [3], more than 12.5 µg/mL; with Saccharomyces cerevisiae [4], 0.2 µg/mL (≈ 0.572 µM); in the experiment with Aspergillus fumigatus, 3.13 µg/mL (≈ 8.96 µM). For the same compound, the values for the Ratio in the experiment with Candida albicans [2] and with Saccharomyces cerevisiae [5] were 2 and more than 64, respectively.
`Nc1ccc(C(=O)NCc2ccc(Oc3cccc(F)c3)s2)cn1`: the MIC against Candida albicans [1] is 1.56 µg/mL (≈ 4.54 µM); with Saccharomyces cerevisiae [3], more than 12.5 µg/mL; against Saccharomyces cerevisiae [4], 1.56 µg/mL (≈ 4.54 µM). Besides, the Ratio in the experiment on Saccharomyces cerevisiae [5] is recorded as more than 8.
As to `Nc1ncccc1C(=O)NCc1ccc(Oc2cccc(F)c2)s1`, the MIC against Candida albicans [1] was determined as 0.05 µg/mL (≈ 0.146 µM); with Saccharomyces cerevisiae [3] it was 12.5 µg/mL (≈ 36.4 µM); with Saccharomyces cerevisiae [4] it was 0.1 µg/mL (≈ 0.291 µM); in the experiment with Aspergillus fumigatus, 0.78 µg/mL (≈ 2.27 µM). The Ratio turned out to be 2 with Candida albicans [2] and 128 in the experiment on Saccharomyces cerevisiae [5].
For `Nc1ccc(C(=O)NCc2ccc(Oc3ccccc3)s2)c(N)n1`, the MIC was 0.78 µg/mL (≈ 2.29 µM) against Candida albicans [1], more than 12.5 µg/mL against Saccharomyces cerevisiae [3], 1.56 µg/mL (≈ 4.58 µM) in the experiment on Saccharomyces cerevisiae [4] and 1.56 µg/mL (≈ 4.58 µM) against Aspergillus fumigatus. Besides, the Ratio with Candida albicans [2] is listed as 2; in the experiment on Saccharomyces cerevisiae [5], more than 8.
Turning to `Nc1ccc(C(=O)NCc2ccc(Oc3ccc(F)cc3)s2)c(N)n1`, the MIC with Candida albicans [1] was determined as 0.39 µg/mL (≈ 1.09 µM); against Saccharomyces cerevisiae [3], 12.5 µg/mL (≈ 34.9 µM); against Saccharomyces cerevisiae [4] it was 0.78 µg/mL (≈ 2.18 µM); in the experiment with Aspergillus fumigatus, 0.78 µg/mL (≈ 2.18 µM). The Ratio is 2 in the experiment with Candida albicans [2] and 16 in the experiment with Saccharomyces cerevisiae [5].
`CCCCc1ccc(Cc2nccc3ccccc23)cc1` showed a minimum inhibitory concentration (MIC) with Candida albicans [1] of 1.56 µg/mL (≈ 5.66 µM).
In the case of `C[C@@H]1[C@H](O)[C@@H](C)/C=C/C=C/C=C/C=C/C=C/C=C/C=C/[C@H](O[C@@H]2O[C@H](C)[C@@H](O)[C@H](N)[C@@H]2O)C[C@@H]2O[C@](O)(C[C@@H](O)C[C@@H](O)[C@H](O)CC[C@@H](O)C[C@@H](O)CC(=O)O[C@H]1C)C[C@H](O)[C@H]2C(=O)O` [AMPHOTERICIN B], the minimum inhibitory concentration (MIC) against Candida albicans [1] came out at 1.56 µg/mL (≈ 1.69 µM); against Saccharomyces cerevisiae [3], 0.78 µg/mL (≈ 0.844 µM); against Saccharomyces cerevisiae [4] it was 0.78 µg/mL (≈ 0.844 µM); with Aspergillus fumigatus, 0.78 µg/mL (≈ 0.844 µM). The Ratio in the experiment with Saccharomyces cerevisiae [5] is on record as 1.
`OC(Cn1cncn1)(Cn1cncn1)c1ccc(F)cc1F` [FLUCONAZOLE]: the minimal inhibitory concentration (MIC) against Candida albicans [1] worked out at 0.39 µg/mL (≈ 1.27 µM); against Saccharomyces cerevisiae [3] it was 6.25 µg/mL (≈ 20.4 µM); against Saccharomyces cerevisiae [4] it was 6.25 µg/mL (≈ 20.4 µM). For the same compound, the Ratio in the experiment with Saccharomyces cerevisiae [5] came to 1.

Values taken from ChEMBL document CHEMBL1208693, “Synthesis and evaluation of novel antifungal agents-quinoline and pyridine amide derivatives” (2010).
